Source: article PMC3095849 (Bioorganic & medicinal chemistry, 2011)
Where a name gives a salt, the structure may show the parent alone. Read-outs that look alike come from different tables or passages of the source.

Legend:
human κ opioid receptor [1] = target: T1, human κ opioid receptor (Homo sapiens, UniProt P41145); details: cited from earlier work
human κ opioid receptor [2] = target: T1, human κ opioid receptor; test: Opioid binding, [3H]U69,593, CHO membranes; details: ratio of Ki values μ/κ/δ
human κ opioid receptor [3] = target: T1, human κ opioid receptor; test: [35S]GTPγS binding assay, agonist properties, kappa; assay type: biochemical
human κ opioid receptor [4] = target: T1, human κ opioid receptor; test: [35S]GTPγS binding assay, inhibition of U50,488-stimulated binding, kappa; assay type: biochemical; details: read-out: Kappa (Antagonist) IC50; binding stimulated by 100 nM U50,488
Method in brief: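 Antagonist mode: membranes from CHO cells stably expressing human κ receptor, with 12 concentrations of test compound and 0.08 nM [35S]GTPγS. Buffer: 50 mM Tris-HCl pH 7.4, 3 μM GDP, 3 mM MgCl2, 0.2 mM EGTA, 100 mM NaCl. Incubated 60 min at 30°C. Nonspecific binding: 10 μM GTPγS. Filtered and counted. IC50 and Imax calculated. Three experiments in triplicate, mean ± SEM.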

human μ opioid receptor = human μ opioid receptor (Homo sapiens, UniProt P35372); test: [35S]GTPγS binding assay, agonist properties, mu; assay type: biochemical
Method in brief: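 CHO cells stably expressing human μ receptor, grown in DMEM with 10% FBS at 37°C, 5% CO2. Membranes incubated with 12 concentrations of test compound in 50 mM Tris-HCl pH 7.4, 3 μM GDP, 3 mM MgCl2, 0.2 mM EGTA, 100 mM NaCl, plus 0.08 nM [35S]GTPγS, 60 min, 30°C. Nonspecific: 10 μM GTPγS. Filtration, scintillation counting. EC50 and Emax calculated. Three experiments in triplicate.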

T1 sequence (P41145 whole entry): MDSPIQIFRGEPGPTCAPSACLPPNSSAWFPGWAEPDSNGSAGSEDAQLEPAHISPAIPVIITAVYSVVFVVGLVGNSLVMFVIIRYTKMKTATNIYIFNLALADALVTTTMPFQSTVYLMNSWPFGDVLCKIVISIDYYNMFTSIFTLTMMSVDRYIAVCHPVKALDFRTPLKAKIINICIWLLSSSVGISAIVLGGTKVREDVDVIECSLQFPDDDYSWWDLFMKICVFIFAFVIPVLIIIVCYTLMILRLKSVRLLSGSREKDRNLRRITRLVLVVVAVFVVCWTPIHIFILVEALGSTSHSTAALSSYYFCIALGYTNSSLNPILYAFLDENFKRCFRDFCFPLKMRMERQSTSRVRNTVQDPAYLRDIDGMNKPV
human μ opioid receptor, sequence (P35372 whole entry): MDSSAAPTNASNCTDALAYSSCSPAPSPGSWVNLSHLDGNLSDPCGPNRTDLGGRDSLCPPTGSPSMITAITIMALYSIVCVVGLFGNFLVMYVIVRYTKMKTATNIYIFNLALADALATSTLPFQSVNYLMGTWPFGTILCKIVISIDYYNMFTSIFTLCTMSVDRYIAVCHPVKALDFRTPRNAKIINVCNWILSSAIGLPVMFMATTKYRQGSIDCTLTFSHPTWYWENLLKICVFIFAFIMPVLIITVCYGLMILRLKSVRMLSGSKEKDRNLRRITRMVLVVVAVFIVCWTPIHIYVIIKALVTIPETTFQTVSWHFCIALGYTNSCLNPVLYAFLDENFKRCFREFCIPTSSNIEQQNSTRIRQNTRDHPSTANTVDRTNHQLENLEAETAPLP

Structure (SMILES)	Selectivity μ : κ : δ (human κ opioid receptor [1])	Selectivity μ : κ : δ (human κ opioid receptor [2])	Functional character at κ receptor (full/partial agonist) (human κ opioid receptor [3])	IC50 (human κ opioid receptor [4]) [µM]	Functional character at μ receptor (full/partial agonist) (human μ opioid receptor)
O=C(CCCCCCCCC(=O)Oc1ccc2c(c1)[C@@]13CCCC[C@H]1[C@@H](C2)N(CC1CCC1)CC3)Oc1ccc2c(c1)[C@@]13CCCC[C@H]1[C@@H](C2)N(CC1CCC1)CC3 [Compound 3]	2/1/90	–	–	–	–
O=C(/C=C/C(=O)Oc1ccc2c(c1)[C@@]13CCCC[C@H]1[C@@H](C2)N(CC1CCC1)CC3)Oc1ccc2c(c1)[C@@]13CCCC[C@H]1[C@@H](C2)N(CC1CCC1)CC3 [Compound 4]	3/1/120	–	–	–	–
CO[C@@]12CCCC[C@@]13CCN(CC1CCC1)[C@@H]2Cc1ccc(O)cc13 [Compound 8, (−)-14-methoxybutorphanol]	–	1/1/58	partial κ agonists	–	–
CO[C@@]12CCCC[C@@]13CCN(CC1CCC1)[C@@H]2Cc1ccc(OC(=O)CCCCCCCCC(=O)Oc2ccc4c(c2)[C@@]25CCCC[C@@]2(OC)[C@@H](C4)N(CC2CCC2)CC5)cc13 [Compound 9b, Bis((−)-14-methoxy-17-N-cyclobutylmethyl)morphinan-3-yl) decanedioate]	–	1/1/50	partial κ agonists	–	–
Nc1nc2cc3c(cc2s1)C[C@@H]1[C@@H]2CCCC[C@]32CCN1CC1CC1 [Compound 10, ATPM]	31/1/592	–	–	–	–
O=C(CCCCCCCCC(=O)Nc1nc2cc3c(cc2s1)C[C@@H]1[C@@H]2CCCC[C@]32CCN1CC1CC1)Nc1nc2cc3c(cc2s1)C[C@@H]1[C@@H]2CCCC[C@]32CCN1CC1CC1 [Compound 11, Bis((−)-3-aminothiazolo-N-cyclopropyl-methylmorphinan)sebacamide hydrochloride]	–	24/1/460	full κ agonists	> 10	partial μ agonists
c1c2c(cc3sc(NCCCCCCCCCCNc4nc5cc6c(cc5s4)C[C@@H]4[C@@H]5CCCC[C@]65CCN4CC4CC4)nc13)C[C@@H]1[C@@H]3CCCC[C@]23CCN1CC1CC1 [Compound 12, (−)-3,3′-(decane-1,10-diaminothiazolo)bis(cyclopropylmethyl)morphinan hydrochloride]	–	9/1/140	full κ agonists	> 10	partial μ agonists
CO[C@@]12CCCC[C@@]13CCN(CC1CCC1)[C@@H]2Cc1ccc(OC(=O)CCCCCCCCC(=O)OCc2ccccc2)cc13 [Compound 13b, Benzyl (−)-14-methoxy-butorphanol-3-yl decanedioate]	–	1/1/93	partial κ agonists	–	–
C=CCN1CC[C@]23c4c5ccc(OC(=O)CCCCCCCCC(=O)Oc6ccc7c(c6)[C@@]68CCCC[C@@]6(O)[C@@H](C7)N(CC6CCC6)CC8)c4O[C@H]2C(=O)CC[C@@]3(O)[C@H]1C5 [Compound 15a, (5α)-17-Allyl-14-hydroxy-6-oxo-4,5-epoxymorphinan-3-yl-17-((−)-N-cyclobutylmethyl-14-hydroxyl-mophinan-3-yl) decanedioate.]	–	3/1/130	partial κ agonists	–	–
O=C(CCCCCCCCC(=O)Oc1ccc2c(c1)[C@@]13CCCC[C@@]1(O)[C@@H](C2)N(CC1CCC1)CC3)Oc1ccc2c(c1)[C@@]13CCCC[C@H]1[C@@H](C2)N(CC1CCC1)CC3 [Compound 15b, ((−)-17-N-cyclobutylmethyl)morphinan-3-yl-((−)-14-hydroxyl-17-N-cyclobutylmethyl) morphinan-3-yl) decanedioate]	–	1/1/110	partial κ agonists	–	–
C=CCN1CC[C@]23c4c5ccc(OC(=O)CCCCCCCCC(=O)Oc6ccc7c(c6)[C@@]68CCCC[C@@]6(OC)[C@@H](C7)N(CC6CCC6)CC8)c4O[C@H]2C(=O)CC[C@@]3(O)[C@H]1C5 [Compound 15c, (5α)-17-allyl-14-hydroxy-6-oxo-4,5-epoxymorphinan-3-yl-((−)-14-methoxyl-17-N-cyclobutylmethyl)morphinan-3-yl) decanedioate]	–	4/1/280	partial κ agonists	–	–
